Experiments:
[1] = molecular target: T1, E. coli RNAP TEC (Escherichia coli, UniProt P0A8T7+P0A8V2); experiment: PPi release, coupled PPase / MDCC-PBP stopped-flow assay; format: biochemical
[2] = test system: TEC; conditions: absence of the next incoming substrate NTP; cited from earlier work
[3] = molecular target: GMP-extended TEC (TEC17), E. coli RNAP (Escherichia coli, UniProt P0A8T7+P0A8V2); format: binding
[4] = molecular target: T1, E. coli RNAP TEC; experiment: Time-resolved nucleotide addition; format: biochemical; conditions: i − 7 6-MI TECs; 200 µM NTP, 25°C
[5] = molecular target: TEC assembled with wild-type E. coli RNAP (Escherichia coli, UniProt P0A8T7+P0A8V2); experiment: Equilibrium TGT titration of extended TECs, fluorescence of base analogs; format: binding
How it was run: (§1)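 E. coli RNAP TECs (template strand limiting at 1 µM) on a synthetic scaffold, with 6-MI or 2-AP in the template or 2-AP added at the RNA 3′ end. Extended 10 min at 25°C in TB10 (pH 7.5) with 5 µM substrate and 0.2 nM yeast PPase. TGT added afterwards, 5 min more. Emission peaks: 6-MI 420 nm (ex 340), 2-AP 375 nm (ex 330). KTGT from a dissociation-equilibrium fit; errors are SD of best-fit estimates.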

[6] = molecular target: TEC assembled using β′R933A RNAP (Escherichia coli, UniProt P0A8T7+P0A8V2, R933A); experiment: Equilibrium TGT titration of extended TECs, β′R933A RNAP; format: binding; conditions: β′Arg933 substituted with alanine
How it was run: as §1

[7] = molecular target: TEC assembled using β′M932A RNAP (Escherichia coli, UniProt P0A8T7+P0A8V2, M932A); experiment: Equilibrium TGT titration of extended TECs, β′M932A RNAP; format: binding
How it was run: as §1

[8] = molecular target: T1, E. coli RNAP TEC; format: biochemical; conditions: time-resolved, saturating TGT (5 µM)
[9] = molecular target: TEC assembled using β′H936A RNAP (Escherichia coli, UniProt P0A8T7+P0A8V2, H936A); experiment: Equilibrium TGT titration of extended TECs, β′H936A RNAP; format: binding; conditions: β′His936 substituted with alanine
How it was run: as §1

[10] = molecular target: β′N458D TEC (Escherichia coli, UniProt P0A8T7+P0A8V2, N458D); experiment: Equilibrium TGT titration of extended TECs, β′N458D RNAP; format: binding; conditions: AMP-extended β′N458D TEC
How it was run: as §1

[11] = test system: RNAP; conditions: cited from earlier work
[12] = test system: ΔTL RNAP TEC; experiment: Equilibrium TGT titration of extended TECs, ΔTL RNAP; format: binding, Escherichia coli; conditions: AMP-extended TEC, TL domain replaced by a two-alanine linker
How it was run: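 Two-alanine-linker ΔTL RNAP TECs (template strand limiting at 1 µM) with a base-analog fluorophore in the template. Extended 1.5 h at 25°C in TB10 (pH 7.5) with 5 µM substrate and 0.2 nM yeast PPase. TGT added post-catalytically for 5 min more. Fluorescence taken at the emission peak: 6-MI 420 nm (ex 340) or 2-AP 375 nm (ex 330). Titration fitted to dissociation-equilibrium equations.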

In the case of `O=P(O)(O)OP(=O)(O)O` [PPi, pyrophosphate], the “PPi to MDCC-PBP·Pi conversion rate” value ([1]; 10 µM PPase) is listed as 120 s⁻¹, the “rate of PPi release from the TEC” value ([1]; same TEC as Johnson et al., PPase-MDCC-PBP method) is listed as 120 s⁻¹ and the “rate of PPi release from the TEC” value [2] is listed as 2.9 s⁻¹.

For `Nc1ccn([C@@H]2O[C@H](COP(=O)(O)CP(=O)(O)OP(=O)(O)O)[C@@H](O)[C@H]2O)c(=O)n1` [CMPcPP, cytidine-5′-[(α,β)-methyleno]triphosphate], the “decrease in fluorescence upon CMPcPP binding to the TEC” value [3] was ~15%, the “effect on fluorescence in the absence of TGT” value [3] was “failed to increase fluorescence” and the “effect on TGT action” value ([3]; templated CMPcPP) was “able to counter the effect of TGT”.

In the case of `Nc1ncnc2c1ncn2[C@@H]1O[C@H](COP(=O)(O)O)[C@@H](O)[C@H]1O` [AMP], the “nucleotide addition, half-life” value [4] is reported as ~0.02 s.

In the case of `CC(=O)O[C@@H]1[C@H](N)[C@@H](OP(=O)(O)O)[C@@]2(C(=O)O)CS[C@@](O)(C(N)=O)[C@@H]1O2` [TGT, tagetitoxin], the “quenching of the fluorescence of 3′ RNA 2-AP by TGT” value ([5]; 2-AP ribonucleoside monophosphate-extended TEC, wild-type) is reported as 2 fold, the “increase of apparent TGT binding constant relative to rNMP-extended TECs” value ([5]; TECs lacking a 2′-OH group at the RNA 3′ end) is reported as ~10 fold and the “increase in KTGT relative to rNMP-extended TECs” value ([5]; TECs lacking a 3′ OH group at the RNA 3′ end) is reported as “approximately 5 fold”. The “effect on translocation state of extended TECs” value ([5]; TGT added post-catalytically) was “quantitatively moves extended TECs into the pre-translocated state”, the “increase in KTGT relative to wild-type” value [6] was > 7 fold and the “quenching of the fluorescence of 3′ RNA 2-AP by TGT” value ([7]; 2-AP ribonucleoside monophosphate-extended β′M932A TEC) was “did not quench”. For the same compound, the “apparent KTGT relative to wild-type TEC” value ([7]; β′M932A TEC, higher) was 5 fold, the “effect on forward translocation” value [8] was “does not affect the rate of forward translocation” and the “increase in KTGT relative to wild-type” value [9] was > 7 fold. The “move into the pre-translocated state at saturating TGT concentrations” value [10] was ≤ 20%, the effect on pyrophosphorolysis [11] was “strongly inhibit” and the “response of TEC to TGT action” value [12] was “completely resistant”.

For `Nc1ccn([C@@H]2O[C@H](COP(=O)(O)O)[C@@H](O)[C@H]2O)c(=O)n1` [CMP], the “nucleotide addition, half-life” value [4] was ~0.008 s.

For `Nc1nc2c(ncn2[C@@H]2O[C@H](COP(=O)(O)O)[C@@H](O)[C@H]2O)c(=O)[nH]1` [GMP], the “nucleotide addition, half-life” value [4] was ~0.02 s.

In the case of `O=c1ccn([C@@H]2O[C@H](COP(=O)(O)O)[C@@H](O)[C@H]2O)c(=O)[nH]1` [UMP], the “nucleotide addition, half-life” value [4] is reported as ~0.02 s.
